Source: paper PMC6424611 (Journal of molecular biology, 2019)
Residue numbers refer to the chain shown, from its start. Names and notes keep the numbering of the source.

B1: WT: full-length wild type RSK1 (1–735) (protein)
chain: MPLAQLKEPWPLMELVPLDPENGQTSGEEAGLQPSKDEGVLKEISITHHVKAGSEKADPSHFELLKVLGQGSFGKVFLVRKVTRPDSGHLYAMKVLKKATLKVRDRVRTKMERDILADVNHPFVVKLHYAFQTEGKLYLILDFLRGGDLFTRLSKEVMFTEEDVKFYLAELALGLDHLHSLGIIYRDLKPENILLDEEGHIKLTDFGLSKEAIDHEKKAYSFCGTVEYMAPEVVNRQGHSHSADWWSYGVLMFEMLTGSLPFQGKDRKETMTLILKAKLGMPQFLSTEAQSLLRALFKRNPANRLGSGPDGAEEIKRHVFYSTIDWNKLYRREIKPPFKPAVAQPDDTFYFDTEFTSRTPKDSPGIPPSAGAHQLFRGFSFVATGLMEDDGKPRAPQAPLHSVVQQLHGKNLVFSDGYVVKETIGVGSYSECKRCVHKATNMEYAVKVIDKSKRDPSEEIEILLRYGQHPNIITLKDVYDDGKHVYLVTELMRGGELLDKILRQKFFSEREASFVLHTIGKTVEYLHSQGVVHRDLKPSNILYVDESGNPECLRICDFGFAKQLRAENGLLMTPCYTANFVAPEVLKRQGYDEGCDIWSLGILLYTMLAGYTPFANGPSDTPEEILTRIGSGKFTLSGGNWNTVSETAKDLVSKMLHVDPHQRLTAKQVLQHPWVTQKDKLPQSQLSHQDLQLVKGAMAATYSALNSSKPTPQLKPIESSILAQRRVRKLPSTTL
modifications: left off: SmBiT, N-terminal, kept
B2: L714E: RSK1 mutant; eliminates the interaction between ERK and RSK (protein)
chain: B1 chain with L714E
modifications: left off: SmBiT, N-terminal, kept
B3: ΔC1: RSK1 with the last C-terminal residue truncated (1–734), no functional PBM (protein)
chain: MPLAQLKEPWPLMELVPLDPENGQTSGEEAGLQPSKDEGVLKEISITHHVKAGSEKADPSHFELLKVLGQGSFGKVFLVRKVTRPDSGHLYAMKVLKKATLKVRDRVRTKMERDILADVNHPFVVKLHYAFQTEGKLYLILDFLRGGDLFTRLSKEVMFTEEDVKFYLAELALGLDHLHSLGIIYRDLKPENILLDEEGHIKLTDFGLSKEAIDHEKKAYSFCGTVEYMAPEVVNRQGHSHSADWWSYGVLMFEMLTGSLPFQGKDRKETMTLILKAKLGMPQFLSTEAQSLLRALFKRNPANRLGSGPDGAEEIKRHVFYSTIDWNKLYRREIKPPFKPAVAQPDDTFYFDTEFTSRTPKDSPGIPPSAGAHQLFRGFSFVATGLMEDDGKPRAPQAPLHSVVQQLHGKNLVFSDGYVVKETIGVGSYSECKRCVHKATNMEYAVKVIDKSKRDPSEEIEILLRYGQHPNIITLKDVYDDGKHVYLVTELMRGGELLDKILRQKFFSEREASFVLHTIGKTVEYLHSQGVVHRDLKPSNILYVDESGNPECLRICDFGFAKQLRAENGLLMTPCYTANFVAPEVLKRQGYDEGCDIWSLGILLYTMLAGYTPFANGPSDTPEEILTRIGSGKFTLSGGNWNTVSETAKDLVSKMLHVDPHQRLTAKQVLQHPWVTQKDKLPQSQLSHQDLQLVKGAMAATYSALNSSKPTPQLKPIESSILAQRRVRKLPSTT
modifications: left off: SmBiT, N-terminal, kept

Columns and labels:
[1] = test system: PARD3B; experiment: NanoBiT protein-protein interaction assay; format: cell-based, human; settings: PARD3B 1–913, serum-starved HEK293T, n=6, vs WT RSK1
Summary of the method: (§1)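 Full-length RSK1 (N-terminal SmBiT) is paired with an N-terminal LgBiT fusion of the partner: ARHGEF12 isoform 2, GOPC isoform 2, PARD3B 1–913, or SYNJ2BP. Sensors are transiently co-expressed in HEK293T cells, which are serum-starved for 20 h from 4 h post-transfection and assayed with Nano-Glo at 24 h. Steady-state signal is referenced to the wild-type pair. For the EGF response (20 ng/ml, 60 min), signal is normalized to initial luminescence and to unstimulated furimazine decay. At least 6 replicates.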

[2] = test system: SYNJ2BP; experiment: NanoBiT protein-protein interaction assay; format: cell-based, human; settings: full-length proteins, serum-starved HEK293T, n=6, vs WT RSK1
Summary of the method: as §1

[3] = test system: MAGI1; experiment: NanoBiT protein-protein interaction assay; format: cell-based, human; settings: full-length proteins, serum-starved HEK293T, n=6, vs WT RSK1
Summary of the method: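 Full-length RSK1 (N-terminal SmBiT) is co-expressed with full-length MAGI1–LgBiT in HEK293T cells by FuGene HD transfection, then serum-starved for 20 h in CO2-independent medium. Cells are read with Nano-Glo 24 h post-transfection. Steady-state luminescence of mutant sensors is referenced to the wild-type pair. For the 20 ng/ml EGF response, signal is followed for 60 min and normalized to initial luminescence and to furimazine decay in unstimulated cells. At least 6 biological replicates.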

[4] = test system: RhoA; experiment: G-LISA RhoA activation assay; format: cell-based; settings: RSK1/2 knockout HEK293T, n=4; for serum-stimulated RhoA activity: serum-starved, 20% serum 5 min
[5] = test system: GOPC; experiment: NanoBiT protein-protein interaction assay; format: cell-based, human; settings: full-length proteins, serum-starved HEK293T, n=6, vs WT RSK1
Summary of the method: as §1

[6] = test system: ARHGEF12; experiment: NanoBiT protein-protein interaction assay; format: cell-based, human; settings: full-length proteins, serum-starved HEK293T, n=6, vs WT RSK1
Summary of the method: as §1

Molecule	steady-state luminescence of interaction sensor [1]	steady-state luminescence of interaction sensor [2]	steady-state luminescence of interaction sensor [3]	serum-stimulated RhoA activity [4]	basal RhoA activity ([4]; transfected)	steady-state luminescence of interaction sensor [5]	steady-state luminescence of interaction sensor [6]
B1	high luminescence signals	high luminescence signals	high luminescence signals	increased RhoA activity	increased level of basal RhoA activity	high luminescence signals	high luminescence signals
B2	decreased the luminescence outputs	decreased the luminescence outputs					
B3	significantly reduced the luminescent signal	significantly reduced the luminescent signal	significantly reduced the luminescent signal	only minor increment		significantly reduced the luminescent signal	significantly reduced the luminescent signal
